# Measurements collected from several papers.
# Compare with care: the assays were run in different laboratories.
# Target: Alpha-2A adrenergic receptor (ADRA2A, Homo sapiens, UniProt P08913)
# Tested at: 10 µM
# Residues used in one study (P08913 1-465): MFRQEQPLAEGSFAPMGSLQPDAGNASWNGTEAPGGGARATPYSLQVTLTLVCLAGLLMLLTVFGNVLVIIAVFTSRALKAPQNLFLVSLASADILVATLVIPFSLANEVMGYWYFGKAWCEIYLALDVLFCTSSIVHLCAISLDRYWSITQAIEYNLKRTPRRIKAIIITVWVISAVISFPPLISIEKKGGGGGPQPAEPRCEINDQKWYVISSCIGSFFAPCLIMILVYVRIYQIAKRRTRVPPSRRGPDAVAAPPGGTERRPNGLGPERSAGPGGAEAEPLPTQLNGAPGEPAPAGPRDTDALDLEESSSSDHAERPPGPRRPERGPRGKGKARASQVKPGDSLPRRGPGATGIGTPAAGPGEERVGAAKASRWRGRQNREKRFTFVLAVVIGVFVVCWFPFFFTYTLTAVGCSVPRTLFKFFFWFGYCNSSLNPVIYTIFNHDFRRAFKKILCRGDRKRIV
Structure (SMILES),read-out,technique,inhibition
CCN(Cc1ccccc1C(F)(F)F)C(=O)C1CCN(S(=O)(=O)c2ccc3[nH]ncc3c2)CC1,ligand displacement,radioligand,37%
N#Cc1cc(Cn2c(N3CCCC3)nc3ccccc32)ccc1F,ligand displacement,,31.6%
CN([C@@H]1CCc2c(CC(=O)O)c3ccccc3n2C1)S(=O)(=O)c1ccc(F)cc1,ligand displacement,,-3.89%
CCN(CC)c1ccc(C2Nc3ccc(C(=O)c4ccccc4)cc3NC3=C2C(=O)CC(C)(C)C3)cc1 (centres unmarked),ligand displacement,radioligand,5%
CC(=O)C1=C(C)N(c2cccc(C(F)(F)F)c2)C(=O)N[C@H]1c1ccc(C#N)nc1,ligand displacement,,-8.89%
CCCNc1nc2ccccc2n1Cc1ccc(Cl)cc1,ligand displacement,,90.2%
COc1cc(NC(C)=O)c(Cl)cc1C(=O)Nc1nccs1,cell-free assay,,-7%
O=C1c2ccccc2C(=O)N1CC#Cc1ccc2c(c1)C=C([N+](=O)[O-])C(C(F)(F)F)O2 (centres unmarked),ligand displacement,radioligand,88%
Ic1cccc2cnccc12,ligand displacement,radioligand,13%
Cc1cc(-c2nc(CN3CCNCC3)no2)cc2c1C(=O)N(Cc1ccc(OC(F)(F)F)cc1)C2,ligand displacement,radioligand,41%
O=C(c1ccc(Cl)cc1)N(Cc1ccccc1)C1CCCCC1,cell-free assay,,4%
